This is a sample that favours compounds with a hit; in the whole collection about 1.8% have one here.
Lipid droplet = modulators of hepatic lipid droplet formation. AML12 mouse hepatocytes, oleate lipid droplets, BODIPY imaging. inhibition, % at 6.5 µM. 240,000 tested, 0.4% active;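 active = lipid droplet intensity inhibited by at least 50%, with more than 500 cells counted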
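Technique: fluorescence imaging, 20x objective, two fields per well / Assay system: AML12 hepatocytes (mouse) / Measure: % inhibition of lipid droplet signal / Doses: 6.5 µM single-point dosing / Incubation: overnight exposure / Reagent: 100 µM oleic acid challenge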
697 NFkB inh = lowers PMA/ionomycin-induced NF-kB signal in 697 B cells | 697 B-cell NF-kB luciferase reporter, 16 h | inhibition, % at 4 µM | 330,000 tested, 0.33% active | AID 435022; in the data active = inhibition above about 35%
Gli-Sufu block = Gli-Sufu pathway antagonism; Sufu-KO-LIGHT fibroblasts, Gli luciferase reporter luminescence; inhibition, % at 5 µM; 340,000 tested, 0.74% active; AID 588413;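 active = inhibition above about 55%, limit read from the data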
hiPSC survival = hiPSC single-cell survival enhancement; ATPlite luminescence; 100% = ROCK inhibitor wells, 0% = DMSO; survival enhancement, % at 20 µM; 360,000 tested, 0.044% active; in the data active = survival enhancement above about 18%;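 note: cells exposed to compounds for 16 hours before the ATP read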
Jurkat NFkB inh = lowers PMA/ionomycin-induced NF-kB signal in Jurkat cells. inhibition, % at 4 µM. AID 435003. 330,000 tested, 0.53% active. PMA/ionomycin-induced NF-kB luciferase reporter, luminescence; in the data active = inhibition above about 50%
H9c2 TAG inh = inhibitors of triacylglycerol accumulation. H9c2 cells, Nile Red lipid (TAG) fluorescence; cells loaded with 200 µM oleic acid. inhibition, % at 12.5 µM. 230,000 tested, 0.66% active. AID 651582;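 active = pattern-corrected inhibition of lipid staining of at least 50% with the nuclear-stain viability signal not falling by more than 50%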
Gli antag conf = Gli-SUFU antagonism confirmation, single concentration; 2,500 tested, 40% active; shares compounds with Gli-Sufu block; inhibition, % at 5 µM; Sufu-KO-LIGHT cells, Gli luciferase reporter, luminescence;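 active = mean inhibition at 5 µM reaching about 45%, limit read from the data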
SufuKO cytotox = counter-screen for Gli-SUFU antagonists: cytotoxicity | shares compounds with Gli-Sufu block | Sufu-KO-LIGHT cells cytotoxicity, ATP luminescence | cytotoxicity, % at 5 µM | 2,500 tested, 32% active | AID 651994;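 active = mean cytotoxicity at 5 µM above about 25%, limit read from the data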;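 note: cells exposed to compound overnight for roughly 16 to 18 hours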
Wnt3a counter = Wnt3a reporter inhibition counter-screen | shares compounds with Gli-Sufu block | Wnt-LIGHT cells, Wnt3a-driven luciferase reporter, luminescence | inhibition, % at 6.25 µM | 2,500 tested, 20% active | AID 651995;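 active = mean inhibition above about 25%, limit read from the data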
Hits are given with their value.

`O=S(=O)(NCCC1=CCCCC1)c1ccccc1Cl` gave 697 NFkB inh inactive, Gli-Sufu block inactive, hiPSC survival inactive, Jurkat NFkB inh inactive and H9c2 TAG inh inactive.
For CCC(CC)COC(=O)C1=C(C)NC(=O)NC1c1cccc([N+](=O)[O-])c1 (stereo not drawn) the results were Lipid droplet inactive, 697 NFkB inh inactive, Gli-Sufu block 62, hiPSC survival inactive, Jurkat NFkB inh inactive, Gli antag conf inactive, SufuKO cytotox inactive and Wnt3a counter inactive.
`O=C1OCCC1Sc1nnc(-c2ccc(Cl)cc2Cl)o1` (stereo not drawn) gave Lipid droplet inactive, 697 NFkB inh inactive, Gli-Sufu block inactive, hiPSC survival inactive, Jurkat NFkB inh inactive, H9c2 TAG inh inactive, Gli antag conf 66.7, SufuKO cytotox inactive and Wnt3a counter 78.2.
`Cc1ccc2[nH]c(=O)c(CN(Cc3cccs3)Cc3nnnn3CC3CCCO3)cc2c1` (stereo not drawn) gave 697 NFkB inh inactive, Gli-Sufu block inactive, hiPSC survival inactive, Jurkat NFkB inh inactive, Gli antag conf inactive, SufuKO cytotox inactive and Wnt3a counter inactive.
Screening Cc1nc(Nc2ccc(F)cc2)nc(Nc2ccc(F)cc2)c1[N+](=O)[O-] returned Lipid droplet inactive, 697 NFkB inh inactive, Gli-Sufu block inactive, hiPSC survival inactive, Jurkat NFkB inh inactive, H9c2 TAG inh inactive, Gli antag conf inactive, SufuKO cytotox inactive and Wnt3a counter 42.
For CCCCOc1ccc(-c2ncc(Cl)cn2)cc1 the results were Lipid droplet inactive, 697 NFkB inh inactive, Gli-Sufu block inactive, hiPSC survival inactive and Jurkat NFkB inh inactive.
For CN(Cc1cnc2nc(N)nc(N)c2n1)c1ccc(C(=O)NC(CCC(=O)O)C(=O)O)c2ccccc12 (stereo not drawn) the results were Gli-Sufu block 58, hiPSC survival inactive, H9c2 TAG inh inactive, Gli antag conf inactive, SufuKO cytotox 29 and Wnt3a counter inactive.
`COCC1CCCCN1C(=O)c1cc(COc2ccc3ncccc3c2)on1` (stereo not drawn) gave Lipid droplet inactive, 697 NFkB inh inactive, Gli-Sufu block 72, hiPSC survival inactive, Jurkat NFkB inh inactive, Gli antag conf 59, SufuKO cytotox inactive and Wnt3a counter 34.
`CCOc1cc(/C=C2/NC(=O)N(Cc3ccccc3F)C2=O)ccc1O` gave Lipid droplet inactive, 697 NFkB inh inactive, Gli-Sufu block 74, hiPSC survival inactive, Jurkat NFkB inh inactive, H9c2 TAG inh inactive, Gli antag conf 71, SufuKO cytotox inactive and Wnt3a counter 45.
Screening Cc1ccc(N(CC(=O)NC2CCCCC2)S(=O)(=O)c2c(C)noc2C)cc1 returned Lipid droplet inactive, 697 NFkB inh inactive, Gli-Sufu block inactive, hiPSC survival inactive, Jurkat NFkB inh inactive, Gli antag conf inactive, SufuKO cytotox inactive and Wnt3a counter inactive.
For CC(=O)N/C(=C/c1ccc2c(c1)OCO2)C(=O)NCC(=O)O the results were Lipid droplet inactive, 697 NFkB inh inactive, Gli-Sufu block inactive, hiPSC survival inactive and Jurkat NFkB inh inactive.
Screening CC(C)CC(=O)Nc1ccc(C(=O)CN2CCC(C)CC2)cc1 returned Lipid droplet inactive, 697 NFkB inh inactive, Gli-Sufu block inactive, hiPSC survival inactive, Jurkat NFkB inh inactive and H9c2 TAG inh inactive.
Cc1cc(N2CCOCC2)nc(C(C)C)n1 was read as Lipid droplet inactive, 697 NFkB inh inactive, Gli-Sufu block inactive, hiPSC survival inactive, Jurkat NFkB inh inactive and H9c2 TAG inh inactive.

Assay outcomes from PubChem.
